Test results: ChEMBL document CHEMBL3259680, “Discovery and Biological Evaluation of Novel Dual EGFR/c-Met Inhibitors” (ACS Med Chem Lett, 2014)
Active and inactive are the calls of the source. The calls are words filed in the database; no cut-off is given here.

How the values were obtained:
[1] = Cytotoxicity against mouse NIH/3T3 cells after 48 hrs by MTT assay; assay type: cell-based; conditions: NIH3T3, 48 h
HCC827 = assay: Induction of apoptosis in human HCC827 cells at 1 uM after 24 hrs using propidium iodide by flow cytometry; assay type: functional, cell-based
Outline: (§1)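 Apoptosis read by flow cytometry; means ± SD of at least 3 independent experiments; unpaired 2-tailed Student's t test against DMSO-treated cells, p < 0.05.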

NCI-H1993 [2] = assay: Cytotoxicity against human NCI-H1993 cells after 48 hrs by MTT assay; assay type: functional, cell-based; conditions: NCI-H1993, 48 h
NCI-H1993 [3] = assay: Induction of apoptosis in human NCI-H1993 cells at 1 uM after 24 hrs using propidium iodide by flow cytometry; assay type: functional, cell-based; outline: as §1
[4] = Cytotoxicity against human HCC827 cells after 48 hrs by MTT assay; assay type: functional, cell-based; conditions: HCC827, 48 h
NCI-H1975 = assay: Cytotoxicity against human NCI-H1975 cells after 48 hrs by MTT assay; assay type: functional, cell-based; conditions: NCI-H1975, 48 h
[5] = target: T1, Epidermal growth factor receptor (Homo sapiens, UniProt P00533); assay: Inhibition of recombinant EGFR (unknown origin) using poly-GT peptide as substrate by Transcreener assay
[6] = target: T2, Hepatocyte growth factor receptor (Homo sapiens, UniProt P08581); assay: Inhibition of recombinant c-MET (unknown origin) using poly-AEKY peptide as substrate after 60 mins by ADPGlo assay
[7] = target: Epidermal growth factor receptor (Homo sapiens, UniProt P00533, L858R); assay: Inhibition of recombinant EGFR L858R mutant (unknown origin) using poly-GT peptide as substrate after 1 hr by Transcreener assay; assay type: protein assay
Insulin receptor = Insulin receptor (Homo sapiens, UniProt P06213); assay: Inhibition of recombinant INSR (unknown origin) using fluorescent dye-labelled KKSRGDYMTMQIG peptide peptide as substrate after 1 hr by IMAP assay
[8] = target: T2, Hepatocyte growth factor receptor; assay: Inhibition of recombinant c-MET (unknown origin) using poly-AEKY peptide as substrate by ADPGlo assay; conditions: TDE = time-dependent effect
[9] = target: T1, Epidermal growth factor receptor; assay: Inhibition of EGFR (unknown origin) phosphorylation by cell-based Western blot analysis
A549 = assay: Cytotoxicity against human A549 cells after 48 hrs by MTT assay; assay type: functional, cell-based; conditions: A549, 48 h
[10] = target: T2, Hepatocyte growth factor receptor; assay: Inhibition of c-MET (unknown origin) phosphorylation by cell-based Western blot analysis
MDCK [11] = assay: Antiinvasive activity in MDCK cells assessed as inhibition of HGF-induced cell motility preincubated at 0.3 uM for 1 hr before HGF treatment measured after 48 hrs by cell scattering assay; assay type: functional, cell-based; conditions: Canis lupus familiaris
[12] = target: T2, Hepatocyte growth factor receptor; assay: Competitive inhibition of recombinant c-MET (unknown origin) using poly-AEKY peptide as substrate by Lineweaver-Burk double reciprocal plot method
Outline: (§2)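 Recombinant enzyme activity (Vmax) measured at varied ATP and inhibitor concentrations; signal shifts (ΔS) plotted as Lineweaver–Burk double reciprocal plot to assess binding mode versus ATP.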

[13] = target: Epithelial discoidin domain-containing receptor 1 (Homo sapiens) (UniProt Q08345); assay: Inhibition of recombinant DDR1 (unknown origin) at 1 uM
Outline: (§3)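 Single-point screen at 1 μM on a recombinant panel of 34 clinically relevant kinases; percent inhibition reported.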

[14] = target: T1, Epidermal growth factor receptor; assay: Inhibition of EGFR phosphorylation in human NCI-H1993 cells at 1 uM after 1 hr by Western blot analysis; assay type: cell-based
[15] = target: Receptor tyrosine-protein kinase erbB-2 (Homo sapiens) (UniProt P04626); assay: Inhibition of recombinant ErbB2 (unknown origin) at 1 uM; outline: as §3
[16] = target: Mast/stem cell growth factor receptor Kit (Homo sapiens) (UniProt P10721); assay: Inhibition of recombinant c-KIT (unknown origin) at 1 uM; outline: as §3
[17] = target: Tyrosine-protein kinase receptor UFO (Homo sapiens) (UniProt P30530); assay: Inhibition of recombinant AXL (unknown origin) at 1 uM; outline: as §3
[18] = target: Proto-oncogene tyrosine-protein kinase receptor Ret (Homo sapiens) (UniProt P07949); assay: Inhibition of recombinant RET (unknown origin) at 1 uM; outline: as §3
MDCK [19] = assay: Cytotoxicity against MDCK cells assessed as cell death at 1 uM after 48 hrs; assay type: cell-based, Canis lupus familiaris; conditions: dog
[20] = target: T1, Epidermal growth factor receptor; assay: Inhibition of EGFR phosphorylation in human HCC827 cells at 1 uM after 1 hr by Western blot analysis; assay type: cell-based
[21] = target: Receptor-type tyrosine-protein kinase FLT3 (Homo sapiens) (UniProt P36888); assay: Inhibition of recombinant FLT3 (unknown origin) at 1 uM; outline: as §3
DU-145 = assay: Antiinvasive activity in human DU145 cells assessed as inhibition of HGF-induced cell motility preincubated for 1 hr before HGF treatment measured after 24 hrs by cell scattering assay; assay type: functional, cell-based
[22] = target: T2, Hepatocyte growth factor receptor; assay: Inhibition of c-MET phosphorylation in human HCC827 cells at 1 uM after 1 hr by Western blot analysis; assay type: cell-based
[23] = target: T2, Hepatocyte growth factor receptor; assay: Inhibition of c-MET phosphorylation in human NCI-H1993 cells at 1 uM after 1 hr by Western blot analysis; assay type: cell-based
[24] = target: T1, Epidermal growth factor receptor; assay: Competitive inhibition of recombinant EGFR (unknown origin) using poly-GT peptide as substrate by Lineweaver-Burk double reciprocal plot method; outline: as §2

IC50 [5] | IC50 [6] | IC50 [7] | IC50 (Insulin receptor) | inhibition [8] | SMILES | IC50 [1] | IC50 (NCI-H1993 [2]) | IC50 [4] | IC50 (NCI-H1975) | IC50 (A549) | also measured
 |  |  |  |  | CN(C)C/C=C/C(=O)Nc1cc2c(Nc3ccc(F)c(Cl)c3)ncnc2cc1O[C@H]1CCOC1 [AFATINIB] | 3600 nM | > 12500 nM |  |  |  | Activity (HCC827): Active; Activity (NCI-H1993 [3]): inactive
1910 nM | 2710 nM | 1900 nM | > 12500 nM | tde | COc1cc2c(Oc3ccc(NS(=O)(=O)c4cccc(-c5ccco5)c4)cc3F)ccnc2cc1OCCCN1CCN(C)CC1 | 3200 nM | > 10000 nM | 3110 nM | 1620 nM |  | 
168 nM | 1050 nM | 283 nM | 5230 nM | tde | COc1cc2c(Oc3ccc(NS(=O)(=O)c4cccc(-c5ccoc5)c4)cc3F)ccnc2cc1OCCCN1CCN(C)CC1 | 1760 nM | 2690 nM | 2500 nM | 2960 nM | 3650 nM | inhibition [9]: inactive; inhibition [10]: Active
572 nM | 1660 nM | 578 nM | 11800 nM | tde | COc1cc2c(Oc3ccc(NS(=O)(=O)c4cc(-c5ccsc5)ccc4F)cc3F)ccnc2cc1OCCCN1CCN(C)CC1 |  | 4000 nM | 2820 nM | 4100 nM | 4360 nM | 
 |  |  |  |  | C#Cc1cccc(Nc2ncnc3cc(OCCOC)c(OCCOC)cc23)c1 |  |  |  |  |  | Activity (HCC827): Active; Activity (NCI-H1993 [3]): inactive
84 nM | 564 nM | 369 nM | 7870 nM | tde | COc1cc2c(Oc3ccc(NS(=O)(=O)c4cccc(-c5cnn(C)c5)c4)cc3F)ccnc2cc1OCCCN1CCN(C)CC1 | 2480 nM | 6240 nM | 2830 nM | 6120 nM | 8850 nM | inhibition [9]: inactive; inhibition [10]: Active
1050 nM | 2710 nM | 1160 nM | > 12500 nM | tde | COc1cc2c(Oc3ccc(NS(=O)(=O)c4cccc(-c5cccs5)c4)cc3F)ccnc2cc1OCCCN1CCN(C)CC1 |  | 4030 nM | 5030 nM | 4520 nM | 3920 nM | 
> 16000 nM | 7 nM | > 16000 nM | 170 nM |  | COc1cc2c(Oc3ccc(NC(=O)c4c(C)n(C)n(-c5ccccc5)c4=O)cc3F)ccnc2cc1OCCCN1CCOCC1 | 74 nM | 5 nM | 2510 nM | 1460 nM | 1190 nM | inhibition [9]: inactive; inhibition [10]: Active
1200 nM | 2690 nM | 1850 nM | > 12500 nM | tde | COc1cc2c(Oc3ccc(NS(=O)(=O)c4ccc(-c5ccsc5)cc4)cc3F)ccnc2cc1OCCCN1CCN(C)CC1 |  | 5040 nM | 4610 nM | 7710 nM | 6780 nM | 
3860 nM | 978 nM | 2900 nM | > 12500 nM | tde | COc1cc2c(Oc3ccc(NS(=O)(=O)c4cccc(-c5ccoc5)c4)cc3F)ccnc2cc1OCCCN1CCOCC1 |  | 4460 nM | 4170 nM | 8930 nM | 8210 nM | 
4350 nM | 1230 nM | 7540 nM | > 12500 nM | tde | COc1cc2c(Oc3ccc(NS(=O)(=O)c4ccc(-c5cnn(C)c5)cc4)cc3F)ccnc2cc1OCCCN1CCN(C)CC1 |  | 4330 nM | 5900 nM | > 10000 nM | > 10000 nM | 
 |  |  |  |  | C[C@@H](Oc1cc(-c2cnn(C3CCNCC3)c2)cnc1N)c1c(Cl)ccc(F)c1Cl [CRIZOTINIB] | 364 nM | 61 nM |  |  |  | Activity (NCI-H1993 [3]): inactive
1370 nM | 1720 nM | 1970 nM | > 12500 nM | tde | COc1cc2c(Oc3ccc(NS(=O)(=O)c4cccc(-c5cnn(C)c5)c4)cc3F)ccnc2cc1OCCCN1CCOCC1 |  | 5230 nM | 5010 nM | 6900 nM | 6440 nM | 
94 nM | 398 nM | 310 nM | 2870 nM | tde | COc1cc2c(Oc3ccc(NS(=O)(=O)c4cccc(-c5ccsc5)c4)cc3F)ccnc2cc1OCCCN1CCN(C)CC1 | 2350 nM | 1360 nM | 1940 nM | 2300 nM | 4760 nM | Activity (MDCK [11]): Active; inhibition [12]: Active; inhibition [13]: > 70%; inhibition [14]: Active; inhibition [15]: > 70%; Activity (HCC827): Active; inhibition [16]: > 70%; inhibition [17]: > 70%; inhibition [18]: > 70%; Activity (MDCK [19]): Toxic; inhibition [20]: inactive; inhibition [21]: > 70%; IC50 (DU-145): 1100 nM; inhibition [22]: inactive; inhibition [23]: Active; Activity (NCI-H1993 [3]): inactive; inhibition [24]: Active
7670 nM | 5 nM | > 16000 nM | 39 nM | tde | COc1cc2c(Oc3ccc(NC(=O)c4c(C)n(C)n(-c5ccccc5)c4=O)cc3F)ccnc2cc1OCCCN1CCN(C)CC1 | 66 nM | 2 nM | 2580 nM | 1060 nM | 1240 nM | inhibition [9]: inactive; inhibition [10]: Active
 | 7 nM |  |  |  | CCOc1ccn(-c2ccc(F)cc2)c(=O)c1C(=O)Nc1ccc(Oc2ccnc(N)c2Cl)c(F)c1 [BMS-777607] |  | 1110 nM |  |  |  | IC50 (DU-145): 200 nM
